This is a sample that favours compounds with a hit; in the whole collection about 2.3% have one here.
Insulin prom up: insulin promoter activators in MIN6 cells, imaging, high-content screening, mouse beta cells | MIN6 insulin promoter-GFP reporter; hits give high values | 190,000 tested, 0.3% active | z-score at 5 µM | AID 1625, 2009;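 active means z-score above 3 at 5 µM with at least 500 cells counted in the well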
b-catenin transl: modulators of beta-catenin nuclear translocation, primary screen, imaging, HeLa cells, immunofluorescence, high-content | 190,000 tested, 0.3% active | AID 1665, 2009 | nuclear translocation activity, % at 5 µM;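 active means nuclear translocation activity above 50% at 5 µM, with a well cell count of 50 or more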;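 further: per-cell ratio of nuclear to cytoplasmic median beta-catenin stain intensity; plate controls were DMSO negative control for no effect and GSK-3 inhibitor IX positive control for full effect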
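assay system = human HeLa cells, endogenous beta-catenin | times = compound treatment 24 h, 37°C, 5% CO2 | detection = Anti-beta-catenin immunofluorescence on PFA-fixed, Triton-permeabilized cells, DAPI nuclei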
MT stabilize HCS: microtubule stabilizers in HeLa cells, primary screen, imaging, high-content imaging | 200,000 tested, 0.83% active | HeLa tubulin immunostaining HCS, 24 h; share of cells brighter than vehicle mean+2SD | % tubulin-high responders, % at 10 µM | AID 2205, 2009;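 active means plate Z-score above 3 for both tubulin-high and condensed-nucleus cell shares, with cell loss under 80%, at 10 µM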;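 further: anti alpha tubulin signal scored within the nucleus-defined area of each cell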
Autophagy mod: autophagy modulators in MEF cells, primary screen, imaging, high-content, MEF GFP-LC3; MEF GFP-LC3 puncta imaging; test concentration mostly 10 µM; calls only at 10 µM (by protocol); 190,000 tested, 0.98% active; AID 463193, 2010;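 active means percentage of spot-positive cells more than 3 SD above its plate mean, without a fluorescence outlier flag or 80% toxicity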;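 further: spot-positive cell cutoff set from DMSO-treated cells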
Dynein cargo inh: inhibitors of GR-EGFP nuclear translocation, primary screen, dynein cargo transport inhibitor project, imaging, high-content, 3617.4 mouse cells; test concentration mostly 20 µM; stimulated with dexamethasone, 1 µM; hits give low values; z-score, hits read low; 220,000 tested, 0.47% active; AID 1381, 2008;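 active means plate z-score of nuclear minus cytoplasmic receptor signal below a set negative limit, without overly bright fluorescence or cell loss, cut at about -3.5 in these data, passing the limit was not always enough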;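 further: z-score of nuclear minus cytoplasmic ring GR-EGFP intensity difference per well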
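Also added – dexamethasone, 1.0 µM final · Buffer or medium – tet-free, stripped-serum medium · Schedule – induction 48 h, compound 1 h, agonist 30 min · Detection – formaldehyde fixation, Hoechst nuclear stain, 10x automated fluorescence imaging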
* hit, by the source's call; i = inactive; . = no result shown; + = active, no number.

SMILES	Insulin prom up	b-catenin transl	MT stabilize HCS	Autophagy mod	Dynein cargo inh
COc1ccc(NS(=O)(=O)c2cc(NC(=O)c3cccs3)ccc2N2CCOCC2)cc1	.	-1	13*	i	-0.51
Cc1ccc(CN2C(=O)c3ccccc3NC23CCN(Cc2ccccc2)CC3)cc1	-0.05	2	3	+	0.76
Cc1ccn2c(NC(C)(C)C)c(-c3cccs3)nc2c1	-0.35	0	4	i	-0.21
CCc1ccc2nc(Nc3nc(COC)cc(=O)[nH]3)nc(C)c2c1	-1.2	0	2	i	-0.65
COc1ccc(S(=O)(=O)Nc2cc3c4c(oc3c3ccccc23)CC(C)(C)CC4=O)cc1	-0.36	1	20*	i	-1.4
CCOC(=O)c1[nH]c(C)c(C(=O)Nc2ccc(F)cc2)c1C	-0.05	.	3	i	0.21
O=C(O)Cc1sc(Nc2ccc(F)cc2)nc1-c1cccs1	-0.13	0	2	i	-0.65
Cc1ccc(CNC(=O)Cc2ccc(-c3ccccc3)cc2)cc1	.	.	16	i	1.2
CCCn1cnc2c(cnn2-c2ccc(F)cc2)c1=O	.	-1	6	+	-0.029
O=c1cc2oc3cc(O)c(O)cc3c(-c3ccccc3O)c-2cc1O	15*	10	.	.	0.26
O=C(COC(=O)c1ccc(Cl)cc1O)NCCN1C(=O)CSC1=O	1.4	0	.	.	0.18
CC(=O)NCCOc1nc(N(C)C)nc(N2CCCCC2)n1	0.36	0	5	i	-0.025
COc1ccccc1S(=O)(=O)Cc1ccc(C(=O)N2CCN(c3cccc(Cl)c3)CC2)o1	-0.11	44	48*	i	-0.47
Cc1nn(-c2ccccc2)nc1CNS(C)(=O)=O	-0.25	0	.	.	-1
C#CCNC(=O)C(C)c1ncc(C(F)(F)F)cc1Cl (centres undefined)	-0.18	-2	3	i	-0.034
CCCCCCOc1ccc(N2C(=O)CC(N3CCN(CCN=CC4C(=O)CC(C)(C)CC4=O)CC3)C2=O)cc1 (centres undefined)	-0.66	0	5	i	0.14
Cc1cc(=O)[nH]c(N/N=C/C2=C(N3CCOCC3)C(=C\c3ccc(Cl)cc3)/CC2)n1	0.33	10	18	+	-1.3
COC(=O)c1[nH]c2cc(OC)ccc2c1NC(=O)c1nonc1C	0.45	1	37*	i	-0.23
CNc1c(N)c(=O)oc2ccccc12	0.31	0	1	i	1.1
Cc1ccc(C)c(Sc2ccc(NC(=O)CCl)cc2)c1	1.3	1	2	i	-4.2*
CCOC(=O)COC(=O)c1ccc(Oc2cc(C)nc(SC)n2)cc1	.	-1	3	i	0.12
CC(=O)c1nnn(-c2ccc([N+](=O)[O-])cc2)c1C	-0.42	0	3	i	-1.1
Cn1cccc1Cc1nnc(SCC(=O)Nc2ccc(Cl)cc2)n1-c1ccc(F)cc1	0.84	-3	3	+	-0.11
C=CCn1cnc2c(c1=O)c1nc3ccccc3nc1n2/N=C/c1cccc(OC)c1OC	-1.3	-6	.	.	.
CCc1nnc(NC(=O)CSc2nc(C)c3c(c2C#N)CCCC3)s1	-0.98	4	26*	i	0.23
SMILES	Insulin prom up	b-catenin transl	MT stabilize HCS	Autophagy mod	Dynein cargo inh
CCOC(=O)C1=C(N)n2c(s/c(=C\c3ccncc3)c2=O)=C(C(=O)OCC)C1c1ccncc1 (centres undefined)	.	2	2	i	-0.69
Cc1cc(C(=O)OCC(=O)Nc2cccc(S(N)(=O)=O)c2)c2ccccc2n1	0.81	-2	.	.	-0.0073
COc1ccc(NC(=O)COC(=O)c2ccc(S(=O)(=O)N(C)c3ccccc3OC)cc2)cc1OC	0.97	-5	4	i	-0.58
COc1ccc(-n2c(Cc3cccn3C)nnc2SCC(=O)NCc2ccccc2Cl)cc1	-0.86	0	4	+	1.2
N#CC1=C(N)Oc2c(ccc3ccccc23)C1c1cccs1 (centres undefined)	-1.7	131*	20*	+	-1.2
O=C(Nc1ccc(Cl)cn1)c1ccccc1F	1.1	3	17	i	-1
